GASC-1 inh: blocks human GASC-1 demethylase activity; Q9H3R0; GST-JMJD2C(1-420) H3K9me3 demethylation, DELFIA europium; inhibition, % at 2.35 µM; hit rate 0.069% among 330,000; AID 2099;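 active = more than half of a compound's replicate wells show inhibition beyond 50%, single wells judged on their own value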;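 also: signal counts dimethyl H3K9 product captured on neutravidin plate; 0% = median of DMSO wells and 100% = 0.3 times that DMSO median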
PP1 counter: PP1-alpha (human) inhibition in PP5 counter-screen; P62136; purified PP1alpha, OMFP fluorescence; inhibition, % at 6.7 µM; hit rate 0.9% among 320,000;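 active = inhibition above the mean inhibition of all tested compounds plus 3 SD, computed separately for each screening campaign, cut at about 15% in these data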
T cell HTS: T cell immune modulation candidate; response (vesicle binding), % at 7 µM; hit rate 0.068% among 330,000; 2C CD8+ T cell-vesicle binding, flow cytometry; stronger effect = lower value;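 active = response, share of CD8 T cells binding vesicles, and their 90th percentile fluorescence all below set limits, cut at about 80% in these data, passing the limit was not always enough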;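 also: values below 100% mean blocked vesicle binding to the CD8+ T cells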
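Material: 2C TCR transgenic mouse naive CD8+ T cells, MACS-purified. Also added: QL9-charged Drosophila Ld/ICAM-1/B7-1 vesicles. Timing: binding 1.5 h at 37 °C. Measured by: high-throughput flow cytometry with anti-B7-1 and anti-CD8 staining. Read-out: percent CD8+ FL2 mean versus row control. Controls: Unloaded micro-vesicles (low), QL9 vesicles with 0.7% DMSO (high).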
HTR2A ag: mouse HTR2A agonism via beta-arrestin recruitment. P35363. CHO-K1 mHTR2A beta-arrestin complementation, luminescence; percent of 30 µM serotonin response. activation, % at 7.6 µM. hit rate 0.66% among 360,000. AID 624169;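 active = activation above a run cutoff, the mean activation of all tested compounds plus 3 SD, cut at about 14% in these data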;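 also: 0% = plate median of compound wells and 100% = 30 µM serotonin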
Target sequence (P35363 whole entry, looked up): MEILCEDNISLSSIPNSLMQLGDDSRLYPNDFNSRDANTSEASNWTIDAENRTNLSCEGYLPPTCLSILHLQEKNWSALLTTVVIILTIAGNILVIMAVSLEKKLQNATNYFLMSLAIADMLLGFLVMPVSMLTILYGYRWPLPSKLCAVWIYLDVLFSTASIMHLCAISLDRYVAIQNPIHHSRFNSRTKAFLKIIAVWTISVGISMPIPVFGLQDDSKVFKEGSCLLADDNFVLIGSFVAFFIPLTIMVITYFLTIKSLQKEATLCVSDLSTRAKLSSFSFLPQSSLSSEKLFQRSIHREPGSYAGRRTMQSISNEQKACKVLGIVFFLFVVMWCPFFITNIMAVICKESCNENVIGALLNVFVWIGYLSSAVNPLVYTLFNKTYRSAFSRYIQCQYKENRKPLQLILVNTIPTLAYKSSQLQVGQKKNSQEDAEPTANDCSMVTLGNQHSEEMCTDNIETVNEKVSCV
PP5 primary: blocks human protein phosphatase 5 activity; P53041; purified PP5c, OMFP substrate fluorescence; inhibition, % at 6.7 µM; hit rate 0.18% among 320,000;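 active = inhibition above the campaign's mean inhibition across all tested compounds plus 3 SD, cut at about 9.5% in these data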;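 also: 0% = DMSO only and 100% = 100 µM cantharidin control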
MOR ag counter: activates human mu opioid receptor in HTR2A counterscreen; shares compounds with HTR2A ag; U2OS OPRM1 beta-arrestin PathHunter, luminescence; DMSO 0%, DAMGO 9.3 µM 100%; activation, % at 9.3 µM; hit rate 5.3% among 2,300; AID 624380;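 active = mean activation above the mean of DMSO-only wells plus 3 SD, cut at about 0.5% in these data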
m5-HT2A ag conf: confirmation of mouse HTR2A serotonin receptor agonists | CHO-K1 PathHunter beta-arrestin recruitment, luminescence; DMSO 0%, 30 µM serotonin 100% | activation, % at 7.6 µM | hit rate 19% among 2,300 | shares compounds with HTR2A ag | AID 624381;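 active = mean activation across triplicates above the hit threshold derived in the original primary screen, cut at about 15% in these data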
The depositor's hits bear a star. Shown are actives, neighbours in structure and some others; about 1.7% of the full set was active somewhere.

How did COCCN(C(=O)COC(=O)CCC1CCCC1)c1c(N)n(Cc2ccccc2)c(=O)[nH]c1=O do in these assays?
GASC-1 inh: -3; PP1 counter: 2; T cell HTS: 571; HTR2A ag: 2; PP5 primary: -1

Results for Cc1ccc(NC(=O)C(C)OC(=O)c2ccc(Cl)nc2)cc1S(=O)(=O)N1CCOCC1 (configuration not stated) ?
GASC-1 inh: -5; PP1 counter: -6; T cell HTS: 312; HTR2A ag: 2; PP5 primary: 2

How did Cc1ccccc1-n1c(SC(C)C(=O)NCC2CCCO2)nnc1-c1ccncc1 (configuration not stated) do in these assays?
HTR2A ag: 15*; MOR ag counter: 0; m5-HT2A ag conf: -1

What do the screens show for `COc1ccc(CN(C)C(=O)c2ccc(NS(=O)(=O)c3ccc(C)c([N+](=O)[O-])c3)cc2)c(OC)c1OC`?
GASC-1 inh: -8; PP1 counter: 0; T cell HTS: 472; HTR2A ag: 18*; PP5 primary: 3; MOR ag counter: -1; m5-HT2A ag conf: -4

Results for Cc1ccc(NC(=O)COc2ccc(S(=O)(=O)N3CCOCC3)cc2)cc1 ?
GASC-1 inh: -20; PP1 counter: 2; T cell HTS: 740; HTR2A ag: 20*; PP5 primary: 1; MOR ag counter: -1; m5-HT2A ag conf: -4

How did O=C1CCc2cc(S(=O)(=O)Nc3ccccc3F)ccc2N1 do in these assays?
GASC-1 inh: 4; PP1 counter: 2; T cell HTS: 614; HTR2A ag: 5; PP5 primary: 0

Results for COc1ccc(C(=O)N(C)C2CCCN(Cc3ccccc3F)C2)cc1OC (configuration not stated) ?
GASC-1 inh: -1; PP1 counter: -3; T cell HTS: 206; HTR2A ag: 17*; PP5 primary: 1; MOR ag counter: -1; m5-HT2A ag conf: -3

What do the screens show for `O=C(O)C1(S(=O)(=O)c2ccc(Cl)cc2)CCC1`?
GASC-1 inh: 7; PP1 counter: 2; T cell HTS: 193; HTR2A ag: 0; PP5 primary: 2

What do the screens show for `CC(C)/C=C1\CCCCC1N(C)C(=O)NC(C)C` (configuration not stated)?
GASC-1 inh: -5; PP1 counter: -1; T cell HTS: 180; HTR2A ag: 28*; PP5 primary: 1; MOR ag counter: -1; m5-HT2A ag conf: -6

What do the screens show for `C=CCSc1nsc(NC(=O)Nc2ccc(F)cc2)n1`?
GASC-1 inh: -5; PP1 counter: 8; T cell HTS: 181; HTR2A ag: 17*; PP5 primary: 4; MOR ag counter: 0.8*; m5-HT2A ag conf: 29*

Results for O=C(/C=C/c1ccc[nH]1)c1ccccc1 ?
GASC-1 inh: -8; PP1 counter: -2; T cell HTS: 231; HTR2A ag: 3; PP5 primary: -4

What do the screens show for `COc1ccc(CN(C)c2ncnc(N)n2)cc1`?
GASC-1 inh: -15; PP1 counter: -1; T cell HTS: 264; HTR2A ag: 19*; PP5 primary: 1; MOR ag counter: -1; m5-HT2A ag conf: -3

What do the screens show for `O=C1c2ccccc2C(=O)N1c1ncccn1`?
GASC-1 inh: 13; PP1 counter: -2; T cell HTS: 317; HTR2A ag: 22*; PP5 primary: 0; MOR ag counter: 0; m5-HT2A ag conf: 3

What do the screens show for `CCNC(=O)C1CCCN(Cc2cc(C(F)(F)F)ccc2Cl)CC1` (configuration not stated)?
HTR2A ag: 0

What do the screens show for `O=C(NC1CCCCC1)C(c1ccncc1)n1c(=O)c(-c2cc3ccccc3[nH]2)nc2ccccc21` (configuration not stated)?
HTR2A ag: 16*; MOR ag counter: 0; m5-HT2A ag conf: 5

What do the screens show for `O=C(c1cccs1)N(Cc1ccc(Cl)cc1)C1CCS(=O)(=O)C1` (configuration not stated)?
GASC-1 inh: -8; PP1 counter: -5; T cell HTS: 335; HTR2A ag: -1; PP5 primary: 2
